Data published in ChEMBL document CHEMBL3286292, “Synthesis and antimicrobial activity of amine linked bis- and tris-heterocycles” (2014).
The source made the active and inactive calls. The rule behind the calls is not given here.

Key:
Assay type in all cases: functional
[1] = tested on: Staphylococcus aureus; assay: Antibacterial activity against Staphylococcus aureus assessed as growth inhibition at 25 ug/well after 24 hrs by agar well diffusion method; details: for zone of inhibition at 25 µg/disc: read-out: DIZ
Method in brief: (§1)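 Agar well diffusion on […] swabbed with a 24 h broth culture. Samples were dissolved in DMSO and loaded at three per-well amounts into 6 mm wells. Incubation was 37 °C for 24 h, then inhibition zone diameter was read in mm. DMSO served as the negative control. Runs were in duplicate and averaged.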

[2] = tested on: Staphylococcus aureus; assay: Antibacterial activity against Staphylococcus aureus assessed as growth inhibition at 50 ug/well after 24 hrs by agar well diffusion method; details: for zone of inhibition at 50 µg/disc: read-out: DIZ; method in brief: as §1
[3] = tested on: Staphylococcus aureus; assay: Antibacterial activity against Staphylococcus aureus assessed as growth inhibition at 100 ug/well after 24 hrs by agar well diffusion method; details: for zone of inhibition at 100 µg/disc: read-out: DIZ; method in brief: as §1
[4] = tested on: Bacillus subtilis; assay: Antibacterial activity against Bacillus subtilis assessed as growth inhibition at 25 ug/well after 24 hrs by agar well diffusion method; details: for zone of inhibition at 25 µg/disc: read-out: DIZ; method in brief: as §1
[5] = tested on: Bacillus subtilis; assay: Antibacterial activity against Bacillus subtilis assessed as growth inhibition at 50 ug/well after 24 hrs by agar well diffusion method; details: for zone of inhibition at 50 µg/disc: read-out: DIZ; method in brief: as §1
[6] = tested on: Bacillus subtilis; assay: Antibacterial activity against Bacillus subtilis assessed as growth inhibition at 100 ug/well after 24 hrs by agar well diffusion method; details: for zone of inhibition at 100 µg/disc: read-out: DIZ; method in brief: as §1
[7] = tested on: Pseudomonas aeruginosa; assay: Antibacterial activity against Pseudomonas aeruginosa assessed as growth inhibition at 25 ug/well after 24 hrs by agar well diffusion method; details: for zone of inhibition at 25 µg/disc: read-out: DIZ; method in brief: as §1
[8] = tested on: Pseudomonas aeruginosa; assay: Antibacterial activity against Pseudomonas aeruginosa assessed as growth inhibition at 50 ug/well after 24 hrs by agar well diffusion method; details: for zone of inhibition at 50 µg/disc: read-out: DIZ; method in brief: as §1
[9] = tested on: Pseudomonas aeruginosa; assay: Antibacterial activity against Pseudomonas aeruginosa assessed as growth inhibition at 100 ug/well after 24 hrs by agar well diffusion method; details: for zone of inhibition at 100 µg/disc: read-out: DIZ; method in brief: as §1
[10] = tested on: Klebsiella pneumoniae; assay: Antibacterial activity against Klebsiella pneumoniae assessed as growth inhibition at 25 ug/well after 24 hrs by agar well diffusion method; details: for zone of inhibition at 25 µg/disc: read-out: DIZ; method in brief: as §1
[11] = tested on: Klebsiella pneumoniae; assay: Antibacterial activity against Klebsiella pneumoniae assessed as growth inhibition at 50 ug/well after 24 hrs by agar well diffusion method; details: for zone of inhibition at 50 µg/disc: read-out: DIZ; method in brief: as §1
[12] = tested on: Klebsiella pneumoniae; assay: Antibacterial activity against Klebsiella pneumoniae assessed as growth inhibition at 100 ug/well after 24 hrs by agar well diffusion method; details: for zone of inhibition at 100 µg/disc: read-out: DIZ; method in brief: as §1
[13] = tested on: Aspergillus niger; assay: Antifungal activity against Aspergillus niger assessed as inhibition of spore germination at 25 ug/well after 48 hrs by agar well diffusion method; details: for zone of inhibition at 25 µg/disc: read-out: DIZ
Method in brief: (§2)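 Well diffusion using 6 mm bored wells loaded with DMSO solutions at three per-well amounts, with a DMSO negative control. Plates were held at 28 °C for 48 h, then zone of inhibition diameter was measured in mm. Runs were in duplicate and averaged.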

[14] = tested on: Aspergillus niger; assay: Antifungal activity against Aspergillus niger assessed as inhibition of spore germination at 50 ug/well after 48 hrs by agar well diffusion method; details: for zone of inhibition at 50 µg/disc: read-out: DIZ; method in brief: as §2

Row | Compound | growth inhibition (GI) [1] | growth inhibition (GI) [2] | growth inhibition (GI) [3] | growth inhibition (GI) [4] | growth inhibition (GI) [7] | growth inhibition (GI) [8] | zone of inhibition at 25 µg/disc [1] [mm] | zone of inhibition at 50 µg/disc [2] [mm] | zone of inhibition at 100 µg/disc [3] [mm] | zone of inhibition at 25 µg/disc [4] [mm] | zone of inhibition at 50 µg/disc [5] [mm] | zone of inhibition at 100 µg/disc [6] [mm] | zone of inhibition at 25 µg/disc [7] [mm] | zone of inhibition at 50 µg/disc [8] [mm] | zone of inhibition at 100 µg/disc [9] [mm] | zone of inhibition at 25 µg/disc [10] [mm] | zone of inhibition at 50 µg/disc [11] [mm] | zone of inhibition at 100 µg/disc [12] [mm] | zone of inhibition at 25 µg/disc [13] [mm] | zone of inhibition at 50 µg/disc [14] [mm] | further results
1 | Cc1ccc(-c2coc(NC3=NN(C(N)=S)[C@@H](c4ccc(C)cc4)C3)n2)cc1 | inactive | inactive | inactive | inactive | inactive | inactive |  |  |  |  |  |  |  |  |  |  |  |  |  |  | growth inhibition (GI) [5]: inactive; growth inhibition (GI) [6]: inactive; growth inhibition (GI) [9]: inactive; growth inhibition (GI) [10]: inactive; growth inhibition (GI) [11]: inactive; growth inhibition (GI) [12]: inactive; growth inhibition (GI) [13]: inactive; zone of inhibition [14]: inactive
2 | NC(=S)n1nc(Nc2nc(-c3ccc(Cl)cc3)cs2)cc1-c1ccc(Cl)cc1 |  |  |  |  |  |  | 24 | 26 | 29 | 22 | 25 | 26 | 14 | 16 | 18 | 26 | 28 | 31 | 20 | 22 | 
3 | NC(=S)n1nc(Nc2nc(-c3ccc(Cl)cc3)co2)cc1-c1ccc(Cl)cc1 |  |  |  |  |  |  | 15 | 17 | 19 | 15 | 16 | 19 | 8 | 9 | 12 | 16 | 17 | 20 | 10 | 11 | 
4 | NC(=S)n1nc(Nc2nc(-c3ccccc3)cs2)cc1-c1ccccc1 |  |  |  |  |  |  | 22 | 25 | 26 | 21 | 22 | 24 | 12 | 15 | 17 | 23 | 25 | 28 | 17 | 19 | 
5 | Cc1ccc(-c2c[nH]c(Nc3cc(-c4ccc(C)cc4)n(C(N)=S)n3)n2)cc1 |  |  |  |  | inactive | inactive | 10 | 12 | 14 | 9 | 10 | 13 |  |  | 7 | 10 | 12 | 14 | 14 | 15 | 
6 | Cc1ccc(-c2csc(NC3=NN(C(N)=S)[C@@H](c4ccc(C)cc4)C3)n2)cc1 | inactive | inactive | inactive | inactive | inactive | inactive |  |  |  |  |  |  |  |  |  |  |  |  |  |  | growth inhibition (GI) [5]: inactive; growth inhibition (GI) [6]: inactive; growth inhibition (GI) [9]: inactive; growth inhibition (GI) [10]: inactive; growth inhibition (GI) [11]: inactive; growth inhibition (GI) [12]: inactive; growth inhibition (GI) [13]: inactive; zone of inhibition [14]: inactive
